From PubChem BioAssay AID504414 (Broad Institute, 2011) come the findings set out here.

In all, about 330,000 compounds went through this assay and about 55 (0.02%) were called active. The list comes from a sample in which actives are over-represented; it also holds similar structures and randomly drawn compounds. Unmarked numbers belong to inactive results.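 How the source made its calls: active means highest replicate inhibition of at least 40%; inactive means the rest.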

The assay deals with Golgi-associated PDZ and coiled-coil motif-containing protein (Homo sapiens) (UniProt Q9HD26). As to the kind of experiment: CAL PDZ peptide-binding inhibitors, primary screen, biochemical, fluorescence polarization, Cer-tagged CAL PDZ, HTS (AID 504414).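 Further: plate controls were DMSO neutral control wells for no effect and unlabeled competitor peptide control wells for full effect.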 As to conditions: purified CAL PDZ, TMR-peptide fluorescence polarization, 1 h; at 20 µM; stronger effect = higher value. The essentials:
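Material: tagged CAL PDZ domain; buffer or medium: 25 mM sodium phosphate pH 7.4, 150 mM NaCl, TCEP, IgG, Thesit; compound dosing: single point, 20 µM; schedule: 1 h incubation at room temperature before polarization reading; measured by: FP readout, S and P plane fluorescence; read-out basis: percent inhibition from loss of millipolarization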
One may read the inhibition as the change of the read-out against control, counted positive when it falls. For the molecule `CCOC(=O)C1Sc2[nH]c(=O)sc2C(c2ccc(Cl)cc2)C1C(=O)OCC` (stereo not drawn), the inhibition is 0.946%.

In the case of `CCc1c(Nc2ccccc2Cl)nc(N)[nH]c1=O`, the inhibition was 0.824%.

For the molecule `COc1ccc(N(CC(=O)N2CCOCC2)S(=O)(=O)c2ccccc2)cc1Cl`, the inhibition was -0.969%.

For `CCCCc1nnc(NC(=O)CSc2nc(C)cc(=O)[nH]2)s1`, the inhibition is -0.42%.

`CSc1ccc(Cl)c(C(=O)OCC(=O)N2CC(C)OC(C)C2)c1` (stereo not drawn): the inhibition was 1.25%.

For `Cc1cccc(C(=O)OCC(=O)NC(C)C2CC3CCC2C3)c1O` (stereo not drawn), the inhibition was 1.53%.

For the molecule `O=C(NNS(=O)(=O)c1ccc(F)cc1)c1cnccn1`, the inhibition is -2.25%.

Turning to `COc1cc(C2C(C(=O)c3sc(C)nc3C)=C(O)C(=O)N2CCN(C)C)cc(OC)c1OC` (stereo not drawn), the inhibition is 0.746%.

On to `CCCCn1c(N)c(N(CCOC)C(=O)c2oc3ccc(OC)cc3c2C)c(=O)[nH]c1=O`, for which the inhibition is -1.98%.

`O=C1COc2c1ccc(O)c2O`: the inhibition is -0.377%.

On to `CSCCNC(=O)c1ccc2nc(Cc3ccccc3F)oc2c1`, for which the inhibition is 0.068%.

On to `Cc1ccoc1C(=O)Nc1cccc(Oc2ccccc2)c1`, for which the inhibition is -1.61%.

As for `CCN(CC)CCN1C(=O)C2C(C(=O)Nc3ccc(Br)cc3)C3C=CC2(O3)C1C(=O)NC1CCCCC1` (stereo not drawn), the inhibition is 0.206%.

With `CCCc1nc2scc(-c3ccc(C)cc3)c2c(=O)n1N`, the inhibition was -1.81%.

Consider `CN(C)C(=O)CCc1ccc2c3c([nH]c2c1)[C@]1(C)[C@@H](C(=O)N2CCCCC2)C[C@H](CC(=O)NCCC2=CCCCC2)C(=O)N1CC3`, for which the inhibition is -0.602%.

For `CC(NCCc1ccc(S(N)(=O)=O)cc1)C(=O)NCc1ccccc1` (stereo not drawn), the inhibition was -0.747%.

As for `O=S(=O)(c1ccc(Cl)cc1)N1CCCN(c2ccc(C(F)(F)F)cn2)CC1`, the inhibition is -1.87%.

Turning to `O=S(=O)(NC1CCCCC1N1CCC(O)CC1)c1ccc(Cl)cc1` (stereo not drawn), the inhibition is -0.646%.

Turning to `CN1CCN(CC(O)COCc2ccc3c(c2)OCO3)CC1` (stereo not drawn), the inhibition was 0.909%.

Take `Clc1c(OCCCn2ccnc2)ccc2ccccc12`: the inhibition is -0.854%.

On to `CCCCCCCCNS(=O)(=O)CCNC1CCCCC1`, for which the inhibition was -1.06%.

As for `NC1=NC(=O)C(Cc2cccc(Cl)c2Cl)S1` (stereo not drawn), the inhibition was 1.03%.

As for `COc1c(C)cc(C(=O)C2CCCN(S(=O)(=O)c3c(C)noc3C)C2)cc1C` (stereo not drawn), the inhibition is -2.46%.

`CC(C)(C)c1cc(=O)n2c(nc3ccccc32)[nH]1`: the inhibition is -2.22%.

Take `CC(C)(C)NC(=O)CN(C(=O)c1csnn1)c1ccccc1-c1ccccc1`: the inhibition was -2.13%.

Take `COc1ccc(-c2cc(C(=O)N(C)CC(=O)Nc3ccccc3Cl)c3ccccc3n2)cc1OC`: the inhibition was -0.623%.

As for `COCCNC(=O)/C(C#N)=C/c1nc(N(C)C)n(-c2ccc(F)cc2)c1Cl`, the inhibition is -6.48%.

With `COc1ccccc1CNC(=O)CNC(=O)c1cn(-c2ccccc2OC)c(=O)c2ccccc12`, the inhibition was -0.592%.

Consider `CCN(C(=O)COC(=O)/C=C/c1nc2ccccc2s1)C1CCS(=O)(=O)C1` (stereo not drawn), for which the inhibition is 0.0609%.

Take `C=CCN1C(=O)C(O)(CC(=O)c2ccccn2)c2ccccc21` (stereo not drawn): the inhibition was 0.0287%.

Turning to `Cc1onc(-c2c(F)cccc2Cl)c1C(=O)N(C)CC(=O)Nc1cccc(F)c1`, the inhibition is -1.86%.

As to `O=C(NCCCN1CCCC1=O)c1cccc(S(=O)(=O)NCc2ccccc2)c1`, the inhibition is -2.23%.

Regarding `Cc1ccc(C)c(C(=O)COC(=O)Cn2[nH]c(=O)c3ccccc3c2=O)c1`, the inhibition is -1.04%.

Take `CC1CCCN(S(=O)(=O)c2ccc(-c3ccc(=O)[nH]n3)o2)C1` (stereo not drawn): the inhibition was -2.4%.

For the molecule `Cn1c(=O)c2c(nc(N3CCOCC3)n2CCNC2=NCCC2)n(C)c1=O`, the inhibition was 0.616%.

With `CCOCCCN(C)C1CCN(C(=O)c2oc3ccccc3c2NC(=O)Cc2cccc([N+](=O)[O-])c2)CC1`, the inhibition is -0.742%.

For the molecule `CC(=O)c1c(O)cc2n(c1=O)-c1ccc(Cl)cc1C2(C)C`, the inhibition is -2.37%.

As to `CCc1cccc(NC(=S)N(CCN(C)C)C2CCN(C(C)C)CC2)c1`, the inhibition is -0.435%.

For the molecule `COc1ccccc1C(=O)Nc1ccc(OCC(=O)N2CCCCC2)cc1`, the inhibition is -1.71%.

Take `CN(C)S(=O)(=O)Oc1ccccc1C(=O)Nc1ccccc1Cl`: the inhibition is -2.53%.

For `CCn1nc(C(=O)Nc2ccc(N3CCOCC3)cc2)c2ccccc2c1=O`, the inhibition was -1.35%.

Consider `CC(C)=CCCC1(C)C=Cc2c(ccc3c2[nH]c2cc(O)c(C)cc23)O1` (stereo not drawn), for which the inhibition was 0.0711%.

Regarding `CCn1c(SCCC(C)C)nnc1-c1c[nH]c2ccccc12`, the inhibition is 0.439%.

Take `Cc1ccc(C(=O)NNC(=O)OC(C)(C)C)c(Cl)c1`: the inhibition was -1.58%.

With `COc1ccc(Cl)cc1S(=O)(=O)N1CCC(O)(c2ccc(Cl)cc2)CC1`, the inhibition is 0.846%.

On to `CN(C)c1ccc(CNC2C3CC4CC(C3)CC2C4)cc1` (stereo not drawn), for which the inhibition was -1.31%.

Consider `Cc1csc(SCC(=O)N(c2ccccc2)C(C)C)n1`, for which the inhibition is -2.45%.

In the case of `COc1cc(C2C3C(=O)N(c4ccccc4)C(=O)C3ON2c2ccccc2)ccc1O` (stereo not drawn), the inhibition is -0.569%.

Consider `CC(C)c1cc(N=O)cc(C(C)C)c1O`, for which the inhibition was -0.56%.

Turning to `CCCCCc1nnc(NC(=O)c2ccc(=O)n(C)n2)s1`, the inhibition was 176% (active).

On to `CCOc1ncccc1C(=O)N(CC)CC(=O)Nc1ccc(NC(C)=O)cc1`, for which the inhibition was -1.13%.

`O=C(/C=C/Nc1ccc(S(=O)(=O)Nc2cnc3ccccc3n2)cc1)c1cccnc1`: the inhibition is -1.99%.

Regarding `C=CCOc1c2ccc(C(=O)N(CC)c3ccc(OC)cc3)cc2nn1C`, the inhibition was -0.978%.

`COc1ccccc1C(=O)NCCC(=O)NC1=NCCS1`: the inhibition was 0.112%.

`O=C(Nc1ccc2c(c1)nc1n2CCCCC1)c1cc(S(=O)(=O)N2CCOCC2)ccc1Cl`: the inhibition was -2.81%.

For the molecule `CCOC(=O)C1Cn2c(nc3c(c2=O)C(C)(CC)Cc2ccccc2-3)S1` (stereo not drawn), the inhibition is -2.98%.

Turning to `COc1cc2ccccc2cc1C(=O)Nc1ccc(NC(=O)c2cccs2)cc1`, the inhibition was -1.38%.

Regarding `C[C@@H]1C(c2ccc(F)cc2)=NN(c2ccc(Br)cc2)[C@H]1C(=O)N1CCOC1=O`, the inhibition is -0.314%.
